For experiment [1], the target named is Receptor-type tyrosine-protein kinase FLT3 (Homo sapiens, UniProt P36888). Put plainly: Inhibition of FLT3 by HotSpot assay.
Experiment [2] addresses Receptor-type tyrosine-protein kinase FLT3 (Homo sapiens) (UniProt P36888). Put plainly: Inhibition of FLT3 at 10 uM by HotSpot assay.
In experiment [3] the test system is SR. As to the kind of experiment: Cytotoxicity against human SR cells assessed as cell growth at 0.01 uM after 48 hrs by sulforhodamine B assay. It counts as functional. As to conditions: read-out: Activity.
The test system of experiment [4] is SK-MEL-28. Put plainly: Cytotoxicity against human SK-MEL-28 cells assessed as cell growth at 10 uM after 48 hrs by sulforhodamine B assay. The experiment is classed as functional. As to conditions: SK-MEL-28, 48 h, read-out: Activity. (In general: Sulforhodamine B stains cellular protein and so reports cell mass.)
Experiment [5] relates to SK-MEL-28. As to the kind of experiment: Cytotoxicity against human SK-MEL-28 cells assessed as cell growth at 0.001 uM after 48 hrs by sulforhodamine B assay. The settings on record: SK-MEL-28, 48 h, read-out: Activity. The experiment is classed as functional.
In experiment [6] the test system is ACHN. Put plainly: Cytotoxicity against human ACHN cells assessed as cell growth at 0.01 uM after 48 hrs by sulforhodamine B assay. It counts as functional. As to conditions: read-out: Activity.
Experiment [7] has as its system RXF 393. As to the kind of experiment: Cytotoxicity against human RXF393 cells assessed as cell growth at 0.001 uM after 48 hrs by sulforhodamine B assay. The experiment is classed as functional. The settings on record: RXF 393, 48 h, read-out: Activity.
Experiment [8] relates to HCC 2998. Put plainly: Cytotoxicity against human HCC2998 cells assessed as cell growth at 100 nM after 48 hrs by sulforhodamine B assay. It counts as functional. As to conditions: HCC 2998, 48 h, read-out: Activity.
Experiment [9] has as its system RXF 393. As to the kind of experiment: Growth inhibition of human RXF393 cells after 48 hrs by sulforhodamine B assay. The experiment is classed as functional. The settings on record: RXF 393, 48 h. An outline of the steps:
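NCI 60-cell screen, five-dose mode. Cells grown in RPMI 1640 with 5% FBS and 2 mM L-glutamine and plated at 5000-40,000 cells/well according to doubling time. After 24 h preincubation, a Tz plate was TCA-fixed. Five concentrations (10-fold or 1/2 log dilutions) were applied for 48 h at 37 °C. SRB staining read at 515 nm. IC50 taken from [(Ti-Tz)/(C-Tz)]×100 = 50.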

Experiment [10] concerns RXF 393. Put plainly: Cytotoxicity against human RXF393 cells assessed as cell growth at 1 uM after 48 hrs by sulforhodamine B assay. It counts as functional. As to conditions: RXF 393, 48 h, read-out: Activity.
In experiment [11] the test system is MCF7. As to the kind of experiment: Cytotoxicity against human MCF7 cells assessed as cell growth at 1 uM after 48 hrs by sulforhodamine B assay. The experiment is classed as functional. As to conditions: MCF7, 48 h, read-out: Activity.

Chain of Receptor-type tyrosine-protein kinase FLT3 (P36888 whole entry): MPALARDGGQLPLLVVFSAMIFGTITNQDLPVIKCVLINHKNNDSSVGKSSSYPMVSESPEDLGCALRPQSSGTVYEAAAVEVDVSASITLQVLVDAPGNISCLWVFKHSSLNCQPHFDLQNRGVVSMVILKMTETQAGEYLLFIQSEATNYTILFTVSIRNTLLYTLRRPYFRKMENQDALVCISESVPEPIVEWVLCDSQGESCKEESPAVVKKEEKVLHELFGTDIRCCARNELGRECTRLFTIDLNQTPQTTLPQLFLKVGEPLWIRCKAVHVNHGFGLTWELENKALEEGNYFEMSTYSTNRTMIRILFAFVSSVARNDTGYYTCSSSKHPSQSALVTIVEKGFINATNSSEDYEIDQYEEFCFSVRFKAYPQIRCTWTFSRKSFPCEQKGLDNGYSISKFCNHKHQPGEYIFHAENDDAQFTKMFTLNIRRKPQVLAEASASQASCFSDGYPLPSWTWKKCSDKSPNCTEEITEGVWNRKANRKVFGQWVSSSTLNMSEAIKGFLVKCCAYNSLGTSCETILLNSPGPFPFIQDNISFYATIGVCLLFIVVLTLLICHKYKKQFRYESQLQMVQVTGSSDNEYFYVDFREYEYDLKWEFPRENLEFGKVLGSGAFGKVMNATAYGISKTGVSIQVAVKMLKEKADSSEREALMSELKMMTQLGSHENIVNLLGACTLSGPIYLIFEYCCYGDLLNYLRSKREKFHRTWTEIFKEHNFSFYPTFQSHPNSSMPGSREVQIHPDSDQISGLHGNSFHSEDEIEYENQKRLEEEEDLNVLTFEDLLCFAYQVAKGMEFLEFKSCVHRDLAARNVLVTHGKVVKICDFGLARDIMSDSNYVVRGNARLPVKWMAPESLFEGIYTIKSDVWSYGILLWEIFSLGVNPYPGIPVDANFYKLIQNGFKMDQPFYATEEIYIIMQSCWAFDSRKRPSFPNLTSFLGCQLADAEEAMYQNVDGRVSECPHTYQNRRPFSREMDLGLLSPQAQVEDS
Chain of Receptor-type tyrosine-protein kinase FLT3 (Homo sapiens) (P36888 whole entry): as above

Turning to `COc1cc(C)cc(-c2c(-c3ccnc(-c4ccc(N(C)C)cc4)c3)cnn2CC#N)c1`, in [1], the IC50 – broadly, the concentration needed to halve the response being measured – came out at 1.74 µM. Moreover, the inhibition (in general, how much of the control response was suppressed) in experiment [2] turned out to be 82.3%.
`Cc1cc(O)cc(-c2nn(CC#N)cc2-c2ccnc(-c3ccc(N(C)C)cc3)c2)c1`: the growth at 0.01 µM in experiment [3] turned out to be 93%; in experiment [6] it was 82%. Besides, in experiment [4], the growth at 10 µM is -31%. Besides, the growth at 0.001 µM is 102% in experiment [5] and 100% in [7]. For the same compound, the growth at 0.1 µM in [8] came to 87%. Moreover, the GI50 (as a rule, the concentration at which growth is held to half of that of the control) in experiment [9] came out at 2.87 µM. For the same compound, the LC50 (concentration killing 50% of the starting cells) in experiment [9] was greater than 100 µM. Moreover, the TGI (as a rule, the concentration giving total growth inhibition) in experiment [9] came out at 61.4 µM. Further, the figures for the growth at 1 µM in experiment [10] and in experiment [11] were -32% and 10%, respectively.
In the case of `COc1cc(C)cc(-c2nn(CC#N)cc2-c2ccnc(-c3ccc(N(C)C)cc3)c2)c1`, the growth at 0.01 µM in experiment [3] was determined as 97%; in [6], 98%. In addition, the growth at 10 µM in experiment [4] was determined as 13%. For the same compound, the growth at 0.001 µM in experiment [5] turned out to be 100%; in experiment [7], 105%. Further, the growth at 0.1 µM in experiment [8] is 20%. The GI50 in experiment [9] is 0.258 µM. The compound further had an LC50 (concentration killing 50% of the starting cells) in experiment [9] greater than 100 µM. The compound also gave a concentration for total growth inhibition (TGI) in experiment [9] of 0.633 µM. The growth at 1 µM was -21% in experiment [10] and 7% in experiment [11].
With `COc1cc(C)cc(-c2c(-c3ccnc(-c4ccc(C(C)=O)cc4)c3)cnn2CC#N)c1`, the growth at 0.01 µM turned out to be 95% in [3] and 96% in experiment [6]. For the same compound, the growth at 10 µM in experiment [4] is 46%. Further, the growth at 0.001 µM in experiment [5] stood at 90%; in experiment [7], 86%. Also, the growth at 0.1 µM in [8] amounted to 104%. This compound also displayed a GI50 in experiment [9] of 2.32 µM. The compound further had an LC50 (concentration killing 50% of the starting cells) in experiment [9] greater than 100 µM. This compound displayed a TGI in [9] of 6.02 µM. Moreover, the growth at 1 µM in experiment [10] was -27%; in [11], 16%.
On to `COc1cc(C)cc(-c2nn(CC#N)cc2-c2ccc(-c3cccc(C(C)=O)c3)nc2)c1`, for which the growth at 0.01 µM in [3] amounted to 103%; in [6], 90%. In addition, the growth at 10 µM in [4] was -1%. Also, the growth at 0.001 µM was 92% in experiment [5] and 90% in experiment [7]. Also, in [8], the growth at 0.1 µM was determined as 81%. In [9], this compound yielded a GI50 of 1.49 µM. In addition, the LC50 (concentration killing 50% of the starting cells) in experiment [9] stood at 8.62 µM. In addition, the total growth inhibition concentration (TGI) in experiment [9] was found to be 3.59 µM. Moreover, the growth at 1 µM was -58% in experiment [10] and 7% in experiment [11].
For the compound `Cc1cc(O)cc(-c2nn(CC#N)cc2-c2ccnc(-c3ccc(Oc4ccccc4)cc3)c2)c1`, the growth at 0.01 µM in [3] and in experiment [6] was 95% in each case. Also, the growth at 10 µM in [4] is -100%. The growth at 0.001 µM in experiment [5] was 91%; in experiment [7], 88%. For the same compound, the growth at 0.1 µM in experiment [8] stood at 107%. Also, the GI50 in experiment [9] was 2.08 µM. In experiment [9], this compound returned an LC50 (concentration killing 50% of the starting cells) of 8.92 µM. Moreover, the TGI in [9] is 4.31 µM. Also, the growth at 1 µM is -58% in [10] and -34% in [11].

The record behind these values is ChEMBL document CHEMBL1165950, “Design and synthesis of new potent anticancer pyrazoles with high FLT3 kinase inhibitory selectivity” (Bioorg Med Chem, 2010).
